Experimental data: ChEMBL document CHEMBL5715950, “Characterization of molecular and cellular functions of the cyclin-dependent kinase CDK9 using a novel specific inhibitor” (Br J Pharmacol, 2014)
Activity calls are given as the source filed them. No cut-off for these calls is given here.

Experiments:
[1] = Selectivity ratio of IC50 for inhibition of CDK9/Cyclin T1 (unknown origin) to IC50 for inhibition of CDK7/Cyclin H/MAT1 (unknown origin)
HeLa = test: Inhibition of RNA synthesis in human HeLa cells stably transfected with luciferase reporter gene at 10 uM incubated for 30 mins followed by doxycycline addition and measured after 60 mins by RT-qPCR analysis relative to control; type: functional; conditions: 1.5 h, time 90 min
Procedure, shortened: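 Stably transfected HeLa cells carrying a tetracycline-inducible luciferase reporter: inhibitor or DMSO for 30 min, then 1 μg/mL doxycycline for 60 min. De novo reporter transcripts measured by RT-qPCR.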

[2] = molecular target: Cyclin-dependent kinase 9 (Homo sapiens) (UniProt P50750); test: Inhibition of CDK9 in human HeLa cells assessed as upregulation of serine 7 phosphorylation at 10 uM incubated for 1 hr by chromatin immunoprecipitation assay; type: cell-based
[3] = molecular target: Cyclin-dependent kinase 9 (Homo sapiens) (UniProt P50750); test: Inhibition of CDK9 in human HeLa cells assessed as upregulation of serine 5 phosphorylation at 10 uM incubated for 1 hr by chromatin immunoprecipitation assay; type: cell-based
[4] = molecular target: Cyclin-dependent kinase 1/cyclin B1 (Homo sapiens, UniProt P06493); test: Inhibition of CDK1/Cyclin B1 (unknown origin) using ULight MBP peptide as substrate in presence of ATP incubated for 1 hr by FRET based LANCE Ultra KinaSelect screen assay; type: protein-complex assay
Procedure, shortened: (§1)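 Time-resolved FRET kinase assay with purified CDK-cyclin pairs. ULight MBP peptide substrate was 50 nM final. Buffer was 50 mM HEPES-KOH pH 7.5, 10 mM MgCl2, 1 mM EGTA and 2 mM DTT, with ATP at each kinase's KM (CDK2-cyclin A 3 μM). Reactions ran 1 h at room temperature, then 2 nM Eu-labelled anti-phospho antibody was added for detection. IC50 given as mean ± SD.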

HCT 116 TP53(-/-) = test: Induction of apoptosis in human HCT116-p53-null cells at 10 uM incubated for 24 hrs by Annexin V-FITC/PI staining based flow cytometric analysis; type: functional, cell-based
Procedure, shortened: (§2)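 Cells grown at 37°C, 5% CO2 (A549, HeLa, MCF7 in DMEM high glucose; HCT116 in McCoy's 5A; THP1 and primary AML M4 apheresis blasts in RPMI1640), exposed to inhibitor or DMSO for 24 h. Apoptotic fraction by flow cytometry after annexin V-fluorescein/propidium iodide double staining. Means ± SD of three biological replicates; AML blasts from one patient, three technical replicates. Student's t-test versus DMSO/untreated.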

[5] = Inhibition of transcription in human HEK293T cells nuclear extract fused with Gal4-VP16 at 4 uM in presence of ATP by phosphorimaging analysis; type: functional; conditions: HEK-293T
Procedure, shortened: (§3)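 In vitro transcription from the adenovirus core promoter (Gal-ML, 380 bp G-free cassette), soluble or bead-immobilised template, using HEK293T nuclear extract supplemented with recombinant Gal4-VP16. ATP 60 μM (low), 100 μM, or 500 μM (high); magnesium varied in one series. Transcripts quantified by phosphorimaging.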

[6] = Selectivity ratio of IC50 for inhibition of CDK9/Cyclin T1 (unknown origin) to IC50 for inhibition of CDK1/Cyclin B1 (unknown origin)
[7] = molecular target: Cyclin-dependent kinase 9 (Mus musculus) (UniProt Q99J95); test: Inhibition of CDK9 in mouse Embryonic stem cell assessed as downregulation of MYC mRNA expression at 2.5 to 40 uM incubated for 90 mins by RT-qPCR analysis relative to control; type: cell-based; conditions: dose 2.5-40 µM
[8] = Selectivity ratio of IC50 for inhibition of CDK9/Cyclin T1 (unknown origin) to IC50 for inhibition of CDK2/Cyclin A (unknown origin)
[9] = molecular target: Cyclin-dependent kinase 9 (Homo sapiens) (UniProt P50750); test: Inhibition of CDK9 in human MCF7 cells assessed as upregulation of p53 protein at 10 uM incubated for 4 hrs by Western blotting analysis; type: cell-based
MCF7 = test: Induction of apoptosis in human MCF7 cells at 10 uM incubated for 24 hrs by Annexin V-FITC/PI staining based flow cytometric analysis; type: functional, cell-based; procedure, shortened: as §2
[10] = molecular target: Cyclin-dependent kinase 9 (Homo sapiens) (UniProt P50750); test: Inhibition of CDK9 in human THP-1 cells assessed as downregulation of RPL31 mRNA expression by RT-qPCR analysis; type: cell-based
HEK-293T = test: Inhibition of transcription in human HEK293T cells nuclear extract fused with Gal4-VP16 at 10 uM in presence of ATP and KCL by phosphorimaging analysis; type: functional, subcellular; conditions: Nucleus; procedure, shortened: as §3
[11] = molecular target: Cyclin-dependent kinase 9 (Homo sapiens) (UniProt P50750); test: Inhibition of CDK9 in human A549 cells assessed as downregulation of GAPDH mRNA expression at 1 to 10 uM incubated for 90 mins by RT-qPCR analysis relative to control; type: cell-based; conditions: dose 1-10 µM
[12] = Inhibition of CDK2/Cyclin A (unknown origin) using ULight MBP peptide as substrate in presence of ATP incubated for 1 hr by FRET based LANCE Ultra KinaSelect screen assay; parameters: species or system Homo sapiens; procedure, shortened: as §1
[13] = molecular target: Cyclin-dependent kinase 9 (Homo sapiens) (UniProt P50750); test: Inhibition of CDK9 in human A549 cells assessed as downregulation of CCND1 mRNA expression at 1 to 10 uM incubated for 90 mins by RT-qPCR analysis relative to control; type: cell-based; conditions: dose 1-10 µM
[14] = molecular target: Cyclin-dependent kinase 9 (Homo sapiens) (UniProt P50750); test: Inhibition of CDK9 in human A549 cells assessed as downregulation of MYC mRNA expression at 2 to 6 uM incubated for 90 mins by RT-qPCR analysis relative to control; type: cell-based; conditions: dose 2-6 µM
[15] = molecular target: T1, Mitogen-activated protein kinase kinase kinase kinase 4 (Homo sapiens, UniProt O95819); test: Inhibition of MAP4K4 (unknown origin) assessed as residual activity at 10 uM incubated for 120 mins in presence of 33P-ATP by radiometric kinase assay relative to control
Target sequence in this assay (O95819 2-1239 limits assumed): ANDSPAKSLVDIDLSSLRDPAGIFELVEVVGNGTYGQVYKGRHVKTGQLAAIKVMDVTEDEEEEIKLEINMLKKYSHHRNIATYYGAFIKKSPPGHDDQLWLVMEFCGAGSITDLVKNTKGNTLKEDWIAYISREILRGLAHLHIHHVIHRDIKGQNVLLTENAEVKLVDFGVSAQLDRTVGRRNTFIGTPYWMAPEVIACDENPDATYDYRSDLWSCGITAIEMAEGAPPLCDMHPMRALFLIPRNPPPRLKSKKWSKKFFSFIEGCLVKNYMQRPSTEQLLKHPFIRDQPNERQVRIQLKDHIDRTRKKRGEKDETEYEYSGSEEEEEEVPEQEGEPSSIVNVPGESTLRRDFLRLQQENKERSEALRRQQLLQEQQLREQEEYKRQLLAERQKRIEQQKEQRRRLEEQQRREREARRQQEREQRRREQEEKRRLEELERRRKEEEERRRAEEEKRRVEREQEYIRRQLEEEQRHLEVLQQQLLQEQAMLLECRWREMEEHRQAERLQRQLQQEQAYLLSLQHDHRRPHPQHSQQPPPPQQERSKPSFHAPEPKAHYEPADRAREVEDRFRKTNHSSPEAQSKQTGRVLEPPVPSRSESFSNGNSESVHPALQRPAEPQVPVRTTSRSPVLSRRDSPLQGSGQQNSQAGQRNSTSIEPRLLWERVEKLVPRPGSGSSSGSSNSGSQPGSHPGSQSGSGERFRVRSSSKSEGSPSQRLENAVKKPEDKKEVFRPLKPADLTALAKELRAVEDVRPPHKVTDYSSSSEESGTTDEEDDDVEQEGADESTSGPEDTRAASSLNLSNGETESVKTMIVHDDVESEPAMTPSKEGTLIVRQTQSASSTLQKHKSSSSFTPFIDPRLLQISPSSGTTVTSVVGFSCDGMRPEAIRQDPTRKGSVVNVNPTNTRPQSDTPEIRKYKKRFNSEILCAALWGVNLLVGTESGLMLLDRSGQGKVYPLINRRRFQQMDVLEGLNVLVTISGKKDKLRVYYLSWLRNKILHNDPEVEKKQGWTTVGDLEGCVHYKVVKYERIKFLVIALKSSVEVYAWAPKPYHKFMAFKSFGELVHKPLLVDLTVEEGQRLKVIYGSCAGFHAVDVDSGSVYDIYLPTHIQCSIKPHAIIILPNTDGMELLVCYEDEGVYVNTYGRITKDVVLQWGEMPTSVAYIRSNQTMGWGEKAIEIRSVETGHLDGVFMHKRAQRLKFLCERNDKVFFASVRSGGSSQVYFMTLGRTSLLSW

[16] = molecular target: Cyclin-dependent kinase 9 (Homo sapiens) (UniProt P50750); test: Inhibition of CDK9 in human A549 cells assessed as downregulation of p21 mRNA expression at 1 to 10 uM incubated for 90 mins by RT-qPCR analysis relative to control; type: cell-based; conditions: dose 1-10 µM
[17] = Induction of apoptosis in human Acute myeloid leukemic cell at 10 uM incubated for 24 hrs by Annexin V-FITC/PI staining based flow cytometric analysis relative to control; type: functional, Leukemia cell; procedure, shortened: as §2
[18] = molecular target: Cyclin-dependent kinase 9 (Homo sapiens) (UniProt P50750); test: Inhibition of CDK9 in human A549 cells assessed as downregulation of PLK2 mRNA expression at 2 to 6 uM incubated for 90 mins by RT-qPCR analysis relative to control; type: cell-based; conditions: dose 2-6 µM
[19] = Transcription level in human HCT-116 cells nuclear extract fused with Gal4-VP16 at 10 uM in presence of ATP by phosphorimaging analysis relative to control
[20] = molecular target: T1, Mitogen-activated protein kinase kinase kinase kinase 4; test: Inhibition of MAP4K4 (unknown origin) incubated for 120 mins in presence of 33P-ATP by radiometric kinase assay
Target sequence in this assay (O95819 whole entry): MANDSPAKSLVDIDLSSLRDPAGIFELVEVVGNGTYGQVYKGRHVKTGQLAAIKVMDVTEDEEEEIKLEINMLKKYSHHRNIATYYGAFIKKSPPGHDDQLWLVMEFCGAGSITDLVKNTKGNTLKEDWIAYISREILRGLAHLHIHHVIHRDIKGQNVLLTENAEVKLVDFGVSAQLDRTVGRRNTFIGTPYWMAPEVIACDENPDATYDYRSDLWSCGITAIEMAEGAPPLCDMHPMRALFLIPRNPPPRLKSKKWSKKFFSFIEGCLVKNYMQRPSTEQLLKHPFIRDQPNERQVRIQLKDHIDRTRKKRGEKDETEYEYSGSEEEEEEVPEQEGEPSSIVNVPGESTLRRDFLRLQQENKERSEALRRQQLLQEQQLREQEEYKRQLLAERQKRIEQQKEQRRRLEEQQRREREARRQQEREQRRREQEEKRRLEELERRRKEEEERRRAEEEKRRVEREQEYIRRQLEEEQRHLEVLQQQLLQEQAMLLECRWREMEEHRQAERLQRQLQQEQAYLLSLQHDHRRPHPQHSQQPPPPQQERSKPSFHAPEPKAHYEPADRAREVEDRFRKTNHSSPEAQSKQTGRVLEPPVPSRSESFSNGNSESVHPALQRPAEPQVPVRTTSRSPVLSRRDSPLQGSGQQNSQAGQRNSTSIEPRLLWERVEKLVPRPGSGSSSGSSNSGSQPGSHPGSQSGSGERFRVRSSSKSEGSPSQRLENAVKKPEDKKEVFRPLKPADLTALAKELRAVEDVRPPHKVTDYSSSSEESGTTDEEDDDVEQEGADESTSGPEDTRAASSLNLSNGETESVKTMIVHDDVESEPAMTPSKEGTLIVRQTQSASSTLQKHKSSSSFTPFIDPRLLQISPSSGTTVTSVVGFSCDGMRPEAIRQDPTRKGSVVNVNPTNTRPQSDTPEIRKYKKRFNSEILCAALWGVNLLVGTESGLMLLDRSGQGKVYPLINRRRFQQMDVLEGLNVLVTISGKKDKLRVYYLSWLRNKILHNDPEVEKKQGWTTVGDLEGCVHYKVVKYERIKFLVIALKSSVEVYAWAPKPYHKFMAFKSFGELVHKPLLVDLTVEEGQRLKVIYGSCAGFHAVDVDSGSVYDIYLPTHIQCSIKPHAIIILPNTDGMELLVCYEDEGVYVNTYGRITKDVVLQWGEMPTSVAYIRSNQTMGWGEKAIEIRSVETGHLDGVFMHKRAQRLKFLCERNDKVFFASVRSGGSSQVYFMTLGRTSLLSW

[21] = molecular target: Cyclin-dependent kinase 9 (Homo sapiens) (UniProt P50750); test: Inhibition of CDK9 in human A549 cells assessed as downregulation of MYC mRNA expression at 1 to 10 uM incubated for 90 mins by RT-qPCR analysis relative to control; type: cell-based; conditions: dose 1-10 µM
[22] = molecular target: Cyclin-dependent kinase 9 (Homo sapiens) (UniProt P50750); test: Inhibition of CDK9 in human A549 cells assessed as downregulation of RPL3 mRNA expression at 1 to 10 uM incubated for 90 mins by RT-qPCR analysis relative to control; type: cell-based; conditions: dose 1-10 µM

Chain of Cyclin-dependent kinase 9 (Homo sapiens) (P50750 whole entry, the tested form may be a part): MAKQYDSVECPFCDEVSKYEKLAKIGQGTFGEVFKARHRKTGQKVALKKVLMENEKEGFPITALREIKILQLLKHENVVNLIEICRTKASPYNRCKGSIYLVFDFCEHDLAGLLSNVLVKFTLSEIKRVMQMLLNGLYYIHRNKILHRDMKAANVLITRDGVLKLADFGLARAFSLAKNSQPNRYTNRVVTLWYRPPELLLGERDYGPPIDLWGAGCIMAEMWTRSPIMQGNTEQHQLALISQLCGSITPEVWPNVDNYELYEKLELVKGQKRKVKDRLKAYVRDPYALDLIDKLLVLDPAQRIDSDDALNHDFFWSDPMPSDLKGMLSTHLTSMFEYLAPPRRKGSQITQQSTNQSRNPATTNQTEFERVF
Chain of Cyclin-dependent kinase 9 (Mus musculus) (Q99J95 whole entry): as the sequence (P50750 whole entry, the tested form may be a part) above, with S17T, R37K, K40Q, N258K, Y262F counted along it
Chain of Cyclin-dependent kinase 1/cyclin B1 (P06493 whole entry): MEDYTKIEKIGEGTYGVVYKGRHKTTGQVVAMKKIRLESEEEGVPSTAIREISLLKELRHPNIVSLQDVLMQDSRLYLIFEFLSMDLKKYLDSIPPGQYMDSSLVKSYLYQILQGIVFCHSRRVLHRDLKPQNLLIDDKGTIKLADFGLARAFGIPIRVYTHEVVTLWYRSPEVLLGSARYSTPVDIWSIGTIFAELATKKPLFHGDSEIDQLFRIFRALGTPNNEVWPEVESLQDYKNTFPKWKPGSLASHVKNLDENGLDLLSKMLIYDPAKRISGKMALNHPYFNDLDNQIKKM
Chain of Cyclin-dependent kinase 1/cyclin B1 (P14635 whole entry, further chain): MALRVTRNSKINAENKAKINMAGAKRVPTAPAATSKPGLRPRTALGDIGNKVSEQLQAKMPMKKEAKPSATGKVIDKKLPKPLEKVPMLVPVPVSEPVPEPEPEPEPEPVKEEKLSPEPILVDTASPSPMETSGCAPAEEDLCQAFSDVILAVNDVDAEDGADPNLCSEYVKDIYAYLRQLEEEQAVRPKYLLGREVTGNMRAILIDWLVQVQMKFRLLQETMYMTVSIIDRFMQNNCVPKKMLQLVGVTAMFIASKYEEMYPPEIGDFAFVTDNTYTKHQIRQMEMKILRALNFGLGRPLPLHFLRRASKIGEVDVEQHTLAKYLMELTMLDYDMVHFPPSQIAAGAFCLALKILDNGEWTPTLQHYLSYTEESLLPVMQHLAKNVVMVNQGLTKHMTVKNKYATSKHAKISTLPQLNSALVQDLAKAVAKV

With `COc1ccccc1-c1cc(Nc2cccc(NS(C)(=O)=O)c2)ncn1` as the compound, how does the Ratio IC50 [1] read?
The Ratio IC50 was over 227.

And the inhibition at 10 µM (HeLa)?
Its inhibition at 10 µM is 80%.

What about the inhibition [2] of the same compound?
Its inhibition is “Active”.

What about the inhibition [3] of the same compound?
Its inhibition is “Active”.

What about the IC50 [4] of the same compound?
The IC50 was 5510 nM.

And the Activity (HCT 116 TP53(-/-))?
The Activity was “Active”.

What about the inhibition at 4 µM [5] of the same compound?
Its inhibition at 4 µM is 50%.

What about the Ratio IC50 [6] of the same compound?
Its Ratio IC50 is 125.

And the inhibition [7]?
The inhibition was “Active”.

And the Ratio IC50 [8]?
The Ratio IC50 was 55.

And the inhibition [9]?
The inhibition was “Active”.

And the Activity (MCF7)?
Its Activity is “Active”.

And the inhibition [10]?
The inhibition was “Active”.

What about the inhibition (HEK-293T) of the same compound?
Its inhibition is “Active”.

What about the inhibition [11] of the same compound?
Its inhibition is 50%.

What about the IC50 [12] of the same compound?
Its IC50 is 2440 nM.

What about the inhibition [13] of the same compound?
The inhibition was 50%.

And the inhibition [14]?
The inhibition was 50%.

What about the Activity [15] of the same compound?
The Activity was 17.5%.

What about the inhibition [16] of the same compound?
Its inhibition is 50%.

What about the Activity [17] of the same compound?
Its Activity is over 60%.

What about the inhibition [18] of the same compound?
Its inhibition is 50%.

What about the level, % of control at 10 µM [19] of the same compound?
The level, % of control at 10 µM was 20%.

What about the IC50 [20] of the same compound?
The IC50 was 820 nM.

And the inhibition [21]?
Its inhibition is 50%.

And the inhibition [22]?
Its inhibition is 50%.
